Test results reported in ChEMBL document CHEMBL4190254, “Synthesis of sulfamoylbenzamide derivatives as HBV capsid assembly effector” (Eur J Med Chem, 2017).

Key:
[1] = system: PBMC; assay: Cytotoxicity against human PBMC by CellTiter 96 non-radioactive cell proliferation colorimetric assay; format: cell-based
How it was run: (§1)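 A CellTiter 96 colorimetric cell proliferation read-out was used in primary human PBM cells, CEM, Vero and HepG2 cells. CC50 is the concentration that inhibits cell growth by 50%.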

[2] = system: Hepatitis B virus; assay: Antiviral activity against HBV infected in human HepAD38 cells assessed as reduction in viral replication by RT-PCR method; format: functional, organism-based
How it was run: (§2)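 HBV DNA replication in HepAD38 cells was quantified by RT-PCR following an earlier published method, with data relative to the untreated control. EC50 (50% inhibition of HBV DNA replication) was derived by linear regression. Values are the mean ± SD of two or three replicates from 2 independent experiments.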

[3] = system: CCRF-CEM; assay: Cytotoxicity against human CEM cells by CellTiter 96 non-radioactive cell proliferation colorimetric assay; format: cell-based; conditions: ccrf-cem; how it was run: as §1
[4] = system: HepG2; assay: Cytotoxicity against human HepG2 cells by CellTiter 96 non-radioactive cell proliferation colorimetric assay; format: cell-based; how it was run: as §1
[5] = system: Vero; assay: Cytotoxicity against African green monkey Vero cells by CellTiter 96 non-radioactive cell proliferation colorimetric assay; format: cell-based; conditions: chlorocebus sabaeus, vero; how it was run: as §1
[6] = target: Core antigen (Hepatitis B virus) (UniProt Q03732); assay: Inhibition of capsid in HBV infected in human HepAD38 cells assessed as reduction in tetracycline-induced cccDNA formation by measuring reduction in HBe antigen secretion after 14 days by ELISA; format: cell-based
How it was run: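 HepAD38 cells, collagen-coated wells, DMEM/F12 with 10% heat-inactivated FBS. Tetracycline withdrawn 7 days to allow DNA synthesis and cccDNA formation; at day 7 tetracycline (0.3 μg/ml) plus compound re-added. Compound at 10 μM or 0.001–10 μM, medium and compound replenished every 5 days. Day-14 supernatant HBeAg by ELISA; EC50 by linear regression.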

[7] = system: Hepatitis B virus; assay: Antiviral activity against HBV infected in human HepAD38 cells assessed as reduction in intracellular viral DNA level at 10 uM by RT-PCR method relative to control; format: functional; design: scale not given: the % may be the effect or the level left
How it was run: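 HepAD38 cells; intracellular HBV DNA quantified by RT-PCR, expressed relative to untreated control; single-point inhibition given as percent at 10 μM, mean ± SD of two or three replicates from 2 independent experiments.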

[8] = system: Hepatitis B virus; assay: Antiviral activity against HBV infected in human HepAD38 cells assessed as reduction in extracellular viral DNA level by RT-PCR method; format: functional, organism-based; how it was run: as §2
[9] = system: Hepatitis B virus; assay: Antiviral activity against HBV infected in human HepAD38 cells assessed as reduction in intracellular viral DNA level by RT-PCR method; format: functional, organism-based; how it was run: as §2
[10] = system: Hepatitis B virus; assay: Antiviral activity against HBV infected in human HepAD38 cells assessed as inhibition of viral replication at 10 uM by RT-PCR method relative to control; format: functional
How it was run: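 HBV DNA replication in HepAD38 cells was quantified by RT-PCR following an earlier published method. Each compound was tested at a single 10 μM concentration. Results are % inhibition ± SD relative to the untreated control.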

Core antigen (Hepatitis B virus), sequence (Q03732 as listed by the source): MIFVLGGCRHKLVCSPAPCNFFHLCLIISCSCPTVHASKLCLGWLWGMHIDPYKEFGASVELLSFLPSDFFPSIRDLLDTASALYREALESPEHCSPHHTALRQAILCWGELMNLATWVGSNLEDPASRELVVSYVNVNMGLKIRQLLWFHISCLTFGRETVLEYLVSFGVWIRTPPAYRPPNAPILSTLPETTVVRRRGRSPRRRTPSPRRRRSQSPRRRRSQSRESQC

O=C1c2cc(S(=O)(=O)NC3CCCC3)ccc2CCCN1c1ccc(F)c(F)c1
CC50 [1]: > 100 µM | EC50 [2]: > 10 µM | CC50 [3]: 50.6 µM | CC50 [4]: > 100 µM | CC50 [5]: > 100 µM

CCOC(=O)C1=C(CN2CCOCC2)NC(c2nccs2)=NC1c1ccc(F)cc1Br (configuration not stated)
EC90 [6]: 1.9 µM | Activity [7]: 82% | EC50 [8]: 0.2 µM | EC90 [8]: 1 µM | EC50 [9]: < 0.01 µM | EC90 [9]: 0.05 µM

CN(C1CCCC1)S(=O)(=O)c1ccc2c(c1)C(=O)N(c1ccc(F)c(F)c1)CCC2
CC50 [1]: > 100 µM | EC50 [2]: > 10 µM | CC50 [3]: > 100 µM | CC50 [4]: > 100 µM | CC50 [5]: > 100 µM

CN(C1CCCC1)S(=O)(=O)c1ccc2c(c1)C(=O)N(c1ccc(F)c(F)c1)CC2
CC50 [1]: 71.2 µM | EC50 [2]: > 10 µM | CC50 [3]: 36 µM | CC50 [4]: > 100 µM | CC50 [5]: > 100 µM

CC(C)(NS(=O)(=O)c1ccc(F)c(C(=O)Nc2ccc(F)c(F)c2)c1)c1ccccc1
CC50 [1]: > 100 µM | EC50 [2]: 6.8 µM | EC90 [2]: 9.6 µM | CC50 [3]: 3.8 µM | CC50 [4]: 88.2 µM | CC50 [5]: 39.4 µM

O=C(Nc1cc(S(=O)(=O)NC2CCCC2)ccc1F)c1ccc(F)c(F)c1
CC50 [1]: 81 µM | EC50 [2]: ≥ 10 µM | CC50 [3]: 13.6 µM | CC50 [4]: > 100 µM | CC50 [5]: 87.5 µM

O=C(NC1(c2ccc(F)c(F)c2)CC1)c1cc(S(=O)(=O)NC2CCCC2)ccc1F
CC50 [1]: > 100 µM | EC50 [2]: > 10 µM | CC50 [3]: > 100 µM | CC50 [4]: > 100 µM | CC50 [5]: 12.7 µM

O=C(Nc1ccc(F)c(F)c1)c1cc(S(=O)(=O)NC2CC2)ccc1F
CC50 [1]: 30.1 µM | EC50 [2]: 3.2 µM | EC90 [2]: 8.9 µM | CC50 [3]: 13.6 µM | CC50 [4]: 62.3 µM | CC50 [5]: 79.2 µM

CC(C)OC(=O)[C@H](C)NS(=O)(=O)c1ccc(F)c(C(=O)Nc2ccc(F)c(F)c2)c1
CC50 [1]: > 100 µM | EC50 [2]: > 10 µM | CC50 [3]: 31.1 µM | CC50 [4]: 45.5 µM | CC50 [5]: 13.1 µM

O=C(Nc1ccc(F)c(F)c1)c1cc(S(=O)(=O)NS(=O)(=O)c2ccc(F)c(F)c2)ccc1F
CC50 [1]: > 100 µM | EC50 [2]: > 10 µM | CC50 [3]: > 100 µM | CC50 [4]: > 100 µM | CC50 [5]: > 100 µM

O=C(Nc1ccc(F)c(F)c1)c1cc(S(=O)(=O)N2CCC(F)(F)CC2)ccc1F
CC50 [1]: > 100 µM | EC50 [2]: 4.5 µM | EC90 [2]: 9.4 µM | CC50 [3]: 10.3 µM | CC50 [4]: > 100 µM | CC50 [5]: > 100 µM

O=C(Nc1ccc(F)c(F)c1)c1cc(S(=O)(=O)NS(=O)(=O)C2CC2)ccc1F
CC50 [1]: > 100 µM | EC50 [2]: > 10 µM | CC50 [3]: > 100 µM | CC50 [4]: > 100 µM | CC50 [5]: > 100 µM

O=C(Nc1ccc(F)c(F)c1)c1cc(S(=O)(=O)N2CCC3CCCCC32)ccc1F (configuration not stated)
CC50 [1]: > 100 µM | EC50 [2]: 4.6 µM | EC90 [2]: 10 µM | CC50 [3]: 22.9 µM | CC50 [4]: > 100 µM | CC50 [5]: 30.7 µM

O=C(Nc1ccc(F)c(F)c1)c1cc(S(=O)(=O)NOC2CCCC2)ccc1F
inhibition at 10 µM [10]: 82% | CC50 [1]: 13 µM | EC50 [2]: 2.7 µM | EC90 [2]: > 10 µM | CC50 [3]: 6.4 µM | CC50 [4]: 26.4 µM | CC50 [5]: 5.8 µM

CN(C)S(=O)(=O)NS(=O)(=O)c1ccc(F)c(C(=O)Nc2ccc(F)c(F)c2)c1
CC50 [1]: > 100 µM | EC50 [2]: > 10 µM | CC50 [3]: > 100 µM | CC50 [4]: > 100 µM | CC50 [5]: > 100 µM
